Reference: ChEMBL document CHEMBL1255475, “Mutant prevention concentrations of four carbapenems against gram-negative rods” (2010)

Tests used:
Format in all cases: functional
Pseudomonas aeruginosa [1] = assay: Antibacterial activity against Pseudomonas aeruginosa P376 assessed as mutant prevention concentration after overnight incubation
Acinetobacter baumannii [2] = assay: Antibacterial activity against Acinetobacter baumannii A898 assessed as mutant prevention concentration after overnight incubation
Escherichia coli [3] = assay: Antibacterial activity against beta-lactamase-positive ESBL-positive Escherichia coli E465 incubated up to 7 days by agar dilution method; conditions: E465, 168 h
In short: (§1)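 MIC by CLSI agar dilution, with quality-control strains in each run. Beta-lactamase status was set by 30 μg cefazolin Kirby-Bauer disk diffusion. ESBL status was set by cefotaxime and ceftazidime disks (30 μg) with and without clavulanic acid (10 μg).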

Klebsiella pneumoniae [4] = assay: Antibacterial activity against beta-lactamase-positive ESBL-negative Klebsiella pneumoniae E481 assessed as mutant prevention concentration after overnight incubation
In short: (§2)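 Overnight growth on blood trypticase soy agar (35°C, air) was resuspended in 0.9% saline and counted on drug-free Mueller-Hinton agar. […] Colonies were retested by agar dilution to confirm mutants. MPC was the lowest concentration preventing resistant-mutant growth.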

Klebsiella pneumoniae [5] = assay: Antibacterial activity against beta-lactamase-positive ESBL-negative Klebsiella pneumoniae E477 incubated up to 7 days by agar dilution method; conditions: E477, 168 h
Klebsiella pneumoniae [6] = assay: Antibacterial activity against beta-lactamase-positive ESBL-negative Klebsiella pneumoniae E477 assessed as mutant prevention concentration after overnight incubation; in short: as §2
Escherichia coli [7] = assay: Antibacterial activity against beta-lactamase-positive ESBL-negative Escherichia coli E484 incubated up to 7 days by agar dilution method; conditions: E484, 168 h
Escherichia coli [8] = assay: Antibacterial activity against beta-lactamase-negative Escherichia coli E348 assessed as mutant prevention concentration after overnight incubation
Pseudomonas aeruginosa [9] = assay: Antibacterial activity against Pseudomonas aeruginosa P338 assessed as mutant prevention concentration after overnight incubation
Escherichia coli [10] = assay: Antibacterial activity against beta-lactamase-negative Escherichia coli E345 incubated up to 7 days by agar dilution method; conditions: E345, 168 h
Klebsiella pneumoniae [11] = assay: Antibacterial activity against beta-lactamase-positive ESBL-negative Klebsiella pneumoniae E480 assessed as mutant prevention concentration after overnight incubation; in short: as §2
Pseudomonas aeruginosa [12] = assay: Antibacterial activity against Pseudomonas aeruginosa P335 assessed as mutant prevention concentration after overnight incubation
Klebsiella pneumoniae [13] = assay: Antibacterial activity against beta-lactamase-positive ESBL-negative Klebsiella pneumoniae E474 incubated up to 7 days by agar dilution method; conditions: E474, 168 h
Klebsiella pneumoniae [14] = assay: Antibacterial activity against beta-lactamase-negative Klebsiella pneumoniae E357 incubated up to 7 days by agar dilution method; conditions: E357, 168 h
Klebsiella pneumoniae [15] = assay: Antibacterial activity against beta-lactamase-negative Klebsiella pneumoniae E418 incubated up to 7 days by agar dilution method; conditions: E418, 168 h
Klebsiella pneumoniae [16] = assay: Antibacterial activity against beta-lactamase-positive ESBL-negative Klebsiella pneumoniae E481 incubated up to 7 days by agar dilution method; conditions: E481, 168 h
Pseudomonas aeruginosa [17] = assay: Antibacterial activity against Pseudomonas aeruginosa P356 assessed as mutant prevention concentration after overnight incubation
Acinetobacter baumannii [18] = assay: Antibacterial activity against Acinetobacter baumannii A929 assessed as mutant prevention concentration after overnight incubation
Escherichia coli [19] = assay: Antibacterial activity against beta-lactamase-positive ESBL-negative Escherichia coli E437 incubated up to 7 days by agar dilution method; conditions: E437, 168 h; in short: as §1
Escherichia coli [20] = assay: Antibacterial activity against beta-lactamase-positive ESBL-positive Escherichia coli E451 assessed as mutant prevention concentration after overnight incubation; in short: as §2
Escherichia coli [21] = assay: Antibacterial activity against beta-lactamase-negative Escherichia coli E348 incubated up to 7 days by agar dilution method; conditions: E348, 168 h
Escherichia coli [22] = assay: Antibacterial activity against beta-lactamase-positive ESBL-negative Escherichia coli E415 incubated up to 7 days by agar dilution method; conditions: E415, 168 h; in short: as §1
Klebsiella pneumoniae [23] = assay: Antibacterial activity against beta-lactamase-negative Klebsiella pneumoniae E419 assessed as mutant prevention concentration after overnight incubation; in short: as §2
Klebsiella pneumoniae [24] = assay: Antibacterial activity against beta-lactamase-negative Klebsiella pneumoniae E360 assessed as mutant prevention concentration after overnight incubation
Pseudomonas aeruginosa [25] = assay: Antibacterial activity against Pseudomonas aeruginosa P334 assessed as mutant prevention concentration after overnight incubation
Escherichia coli [26] = assay: Antibacterial activity against beta-lactamase-positive ESBL-negative Escherichia coli E430 incubated up to 7 days by agar dilution method; conditions: E430, 168 h; in short: as §1
Pseudomonas aeruginosa [27] = assay: Antibacterial activity against Pseudomonas aeruginosa P341 assessed as mutant prevention concentration after overnight incubation
Klebsiella pneumoniae [28] = assay: Antibacterial activity against beta-lactamase-positive ESBL-negative Klebsiella pneumoniae E511 assessed as mutant prevention concentration after overnight incubation; in short: as §2
Pseudomonas aeruginosa [29] = assay: Antibacterial activity against Pseudomonas aeruginosa P373 assessed as mutant prevention concentration after overnight incubation
Escherichia coli [30] = assay: Antibacterial activity against beta-lactamase-positive ESBL-positive Escherichia coli E458 assessed as mutant prevention concentration after overnight incubation; in short: as §2
Klebsiella pneumoniae [31] = assay: Antibacterial activity against beta-lactamase-negative Klebsiella pneumoniae E358 assessed as mutant prevention concentration after overnight incubation
Escherichia coli [32] = assay: Antibacterial activity against beta-lactamase-positive ESBL-negative Escherichia coli E415 assessed as mutant prevention concentration after overnight incubation; in short: as §2
Pseudomonas aeruginosa [33] = assay: Antibacterial activity against Pseudomonas aeruginosa P353 assessed as mutant prevention concentration after overnight incubation
Klebsiella pneumoniae [34] = assay: Antibacterial activity against beta-lactamase-positive ESBL-positive Klebsiella pneumoniae E478 assessed as mutant prevention concentration after overnight incubation; in short: as §2
Klebsiella pneumoniae [35] = assay: Antibacterial activity against beta-lactamase-positive ESBL-negative Klebsiella pneumoniae E507 assessed as mutant prevention concentration after overnight incubation; in short: as §2
Klebsiella pneumoniae [36] = assay: Antibacterial activity against beta-lactamase-negative Klebsiella pneumoniae E417 incubated up to 7 days by agar dilution method; conditions: E417, 168 h; in short: as §1
Pseudomonas aeruginosa [37] = assay: Antibacterial activity against Pseudomonas aeruginosa P369 assessed as mutant prevention concentration after overnight incubation
Escherichia coli [38] = assay: Antibacterial activity against beta-lactamase-positive ESBL-positive Escherichia coli E458 incubated up to 7 days by agar dilution method; conditions: E458, 168 h; in short: as §1
Pseudomonas aeruginosa [39] = assay: Antibacterial activity against Pseudomonas aeruginosa P320 assessed as mutant prevention concentration after overnight incubation
Escherichia coli [40] = assay: Antibacterial activity against beta-lactamase-positive ESBL-positive Escherichia coli E446 assessed as mutant prevention concentration after overnight incubation; in short: as §2
Escherichia coli [41] = assay: Antibacterial activity against beta-lactamase-positive ESBL-negative Escherichia coli E437 assessed as mutant prevention concentration after overnight incubation; in short: as §2
Klebsiella pneumoniae [42] = assay: Antibacterial activity against beta-lactamase-negative Klebsiella pneumoniae E417 assessed as mutant prevention concentration after overnight incubation
Acinetobacter baumannii [43] = assay: Antibacterial activity against Acinetobacter baumannii A931 assessed as mutant prevention concentration after overnight incubation
Klebsiella pneumoniae [44] = assay: Antibacterial activity against beta-lactamase-positive ESBL-positive Klebsiella pneumoniae E475 assessed as mutant prevention concentration after overnight incubation; in short: as §2
Acinetobacter baumannii [45] = assay: Antibacterial activity against Acinetobacter baumannii A849 assessed as mutant prevention concentration after overnight incubation
Acinetobacter baumannii [46] = assay: Antibacterial activity against Acinetobacter baumannii A901 assessed as mutant prevention concentration after overnight incubation

C[C@@H](O)[C@H]1C(=O)N2C(C(=O)O)=C(S[C@@H]3CN[C@H](CNS(N)(=O)=O)C3)[C@H](C)[C@H]12 [DORIPENEM]
8 µg/mL: MPC (Klebsiella pneumoniae [4]) | MPC (Klebsiella pneumoniae [11]) | MPC (Pseudomonas aeruginosa [27]) | MPC (Acinetobacter baumannii [46])
0.25 µg/mL: MPC (Klebsiella pneumoniae [23])
16 µg/mL: MPC (Pseudomonas aeruginosa [1]) | MPC (Pseudomonas aeruginosa [12]) | MPC (Klebsiella pneumoniae [44]) | MPC (Acinetobacter baumannii [45])
0.03 µg/mL: MIC (Escherichia coli [3]) | MIC (Escherichia coli [10]) | MIC (Escherichia coli [21]) | MIC (Escherichia coli [22]) | MIC (Escherichia coli [26]) | MIC (Escherichia coli [38])
>4 µg/mL: MPC (Pseudomonas aeruginosa [17]) | MPC (Pseudomonas aeruginosa [29])
2 µg/mL: MIC (Klebsiella pneumoniae [5]) | MIC (Escherichia coli [7]) | MIC (Klebsiella pneumoniae [13]) | MIC (Klebsiella pneumoniae [16]) | MPC (Pseudomonas aeruginosa [33]) | MPC (Pseudomonas aeruginosa [37]) | MPC (Acinetobacter baumannii [43])
0.06 µg/mL: MPC (Escherichia coli [8]) | MIC (Klebsiella pneumoniae [14]) | MIC (Escherichia coli [19]) | MPC (Escherichia coli [20]) | MPC (Escherichia coli [30]) | MPC (Escherichia coli [32]) | MIC (Klebsiella pneumoniae [36])
>2 µg/mL: MPC (Pseudomonas aeruginosa [25]) | MPC (Pseudomonas aeruginosa [39])
>64 µg/mL: MPC (Klebsiella pneumoniae [6]) | MPC (Klebsiella pneumoniae [28]) | MPC (Klebsiella pneumoniae [34]) | MPC (Klebsiella pneumoniae [35])
4 µg/mL: MPC (Acinetobacter baumannii [2]) | MPC (Pseudomonas aeruginosa [9]) | MPC (Acinetobacter baumannii [18])
0.125 µg/mL: MIC (Klebsiella pneumoniae [15]) | MPC (Klebsiella pneumoniae [24]) | MPC (Klebsiella pneumoniae [31]) | MPC (Escherichia coli [40]) | MPC (Escherichia coli [41]) | MPC (Klebsiella pneumoniae [42])
